The record followed here is PubChem BioAssay AID504653 (Molecular Libraries Program, Specialized Chemistry Center, …, 2011).

The test system of this test is SW403 caspase-3/7 Glo luminescence, 7 h. The test is described as follows: apoptosis induction by VCP inhibitors – cell-based, mechanism study for p97 inhibitor project (AID 504653). The settings on record: active compounds read high. The method, boiled down:
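Test system – SW403 human cells, endogenous caspase-3/7 activity · Timing – 7 h compound exposure, then 1 h reagent incubation at room temperature · Benchmarks – 1 % DMSO wells as reference · Signal – Caspase-3/7 Glo reagent, luminescence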

Active and inactive are the calls of the source.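 The calls were made as follows: active = caspase 3/7 peak fold activation above 5 at a dose under 20 µM within 7 h; inactive = the rest.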

As for `COc1cccc2c(NCc3ccccc3)nc(-n3c(N)nc4cc(Cl)c(Cl)cc43)nc12`, the maximal fold activation was 1.6 (inactive). Take `Cc1ccc(CNc2nc(NCc3ccccc3)c3ccccc3n2)cc1`: the maximal fold activation is 13 (inactive). For the compound `FC(F)(F)c1ccc(CNc2nc(NCc3ccccc3)c3ccccc3n2)cc1`, the maximal fold activation was 26.

For the compound `COc1cccc2c(NCc3ccccc3)nc(N3CCOc4ccccc43)nc12`, the maximal fold activation was 1.6 (inactive).

On to `COc1cccc2c(NCc3ccccc3)nc(NCc3cccs3)nc12`, for which the maximal fold activation was 24.

As for `COc1cccc(CNc2nc(NCc3ccccc3)c3ccccc3n2)c1`, the maximal fold activation was 3.3 (inactive). To `c1ccc(CNc2nc(N3CCOc4ccccc43)nc3ccsc23)cc1` belongs 1.4 (inactive). To `COc1cccc2c(NCc3ccccc3)nc(Nc3nc4ccccc4n3C)nc12` belongs 16; to `COc1cccc2c(NCc3ccccc3)nc(-n3c(N)nc4ccccc43)nc12`, 29. The same measure for `c1ccc(CNc2nc(N3CCOc4ccccc43)nc3ccccc23)cc1`: 1.6 (inactive); for `CCN(CC)CCOc1cccc2c(NCc3ccccc3)nc(N3CCOc4ccccc43)nc12`: 8 (inactive); for `Fc1cccc(Nc2nc(NCc3ccccc3)c3ccccc3n2)c1`: 15 (inactive). With `OCCOc1cccc2c(NCc3ccccc3)nc(N3CCOc4ccccc43)nc12`, the maximal fold activation was 1.3 (inactive).

Consider `COc1cccc2c(NCc3ccccc3)nc(NCc3ccccc3)nc12`, for which the maximal fold activation was 12 (inactive). Take `Fc1cccc(CNc2nc(NCc3ccccc3)c3ccccc3n2)c1`: the maximal fold activation is 5.9 (inactive). As to `Clc1cccc(Nc2nc(NCc3ccccc3)c3ccccc3n2)c1`, the maximal fold activation was 7.3 (inactive). To `Brc1cccc(CNc2nc(NCc3ccccc3)c3ccccc3n2)c1` belongs 18.
